The source of these data is ChEMBL document CHEMBL1177846, “Benzylidene/2-chlorobenzylidene hydrazides: synthesis, antimicrobial activity, QSAR studies and antiviral evaluation” (Eur J Med Chem, 2010).

The test system of one data set is Bacillus subtilis. Put plainly: Antibacterial activity against Bacillus subtilis after 24 hrs by serial dilution method. In kind it is functional.
The subject of another data set is Vaccinia virus. Put plainly: Antiviral activity against Vaccinia virus infected in human HEL cells assessed as inhibition of virus-induced cytopathic effect after 3 days by MTS assay. It counts as functional, organism-based. The note with it: Orthopoxvirus vaccinia. Put shortly:
(§1)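 Confluent cell monolayers were infected with 100 CCID50 of virus and allowed 2 h adsorption at 37 °C. Virus was then removed and serial compound dilutions were added. Cultures were incubated at 37 °C for 3 days, until CPE was complete in the untreated virus control. EC50 was the concentration giving 50% inhibition of virus-induced CPE, by visual score or by MTS formazan cell viability.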

Data set [1] deals with Human alphaherpesvirus 1. Put plainly: Antiviral activity against Herpes simplex virus 1 KOS infected in human HEL cells assessed as inhibition of virus-induced cytopathic effect after 3 days by MTS assay. In kind it is functional, organism-based. Put shortly:
as §1

The test system of data set [2] is Human alphaherpesvirus 1. The experiment in a line: Antiviral activity against acyclovir-resistant […] kinase-deficient HSV1 KOS infected in human HEL cells assessed as inhibition of virus-induced cytopathic effect after 3 days by MTS assay. In kind it is functional, organism-based. The procedure, abridged:
as §1

The test system of another data set is Feline coronavirus. Put plainly: Antiviral activity against Feline caronavirus infected in […] cells assessed as inhibition of virus-induced cytopathic effect after 3 days by MTS assay. In kind it is functional, organism-based. Put shortly:
as §1
(In general: Protection from cytopathic effect is a common read-out in antiviral testing.)

In the next data set the test system is Aspergillus niger. The experiment in a line: Antifungal activity against Aspergillus niger after 7 days by serial dilution method. It counts as functional.
A further data set concerns Influenza B virus. The experiment in a line: Antiviral activity against influenza B virus infected in MDCK cells assessed as inhibition of virus-induced cytopathic effect after 3 days by MTS assay. It counts as functional, organism-based. Put shortly:
as §1

Data set [3] deals with Coxsackievirus B4. The experiment in a line: Antiviral activity against Coxsackie virus B4 infected in african green monkey Vero cells assessed as inhibition of virus-induced cytopathic effect after 3 days by MTS assay. In kind it is functional, organism-based. The procedure, abridged:
as §1

A further data set deals with Escherichia coli. Put plainly: Antibacterial activity against Escherichia coli after 24 hrs by serial dilution method. It counts as functional.
The test system of the next data set is Punta Toro virus. Put plainly: Antiviral activity against Punta toro virus infected in african green monkey Vero cells assessed as inhibition of virus-induced cytopathic effect after 3 days by MTS assay. In kind it is functional, organism-based. The procedure, abridged:
as §1

The next data set concerns Human respirovirus 3. Put plainly: Antiviral activity against Parainfluenza 3 virus infected in african green monkey Vero cells assessed as inhibition of virus-induced cytopathic effect after 3 days by MTS assay. In kind it is functional, organism-based. The procedure, abridged:
as §1

Data set [4] deals with Respiratory syncytial virus. Put plainly: Antiviral activity against RSV infected in human HeLa cells assessed as inhibition of virus-induced cytopathic effect after 3 days by MTS assay. It counts as functional, organism-based. To be noted: 72 h. The procedure, abridged:
as §1

In data set [5] the test system is Vesicular stomatitis virus. The experiment in a line: Antiviral activity against VSV infected in human HeLa cells assessed as inhibition of virus-induced cytopathic effect after 3 days by MTS assay. In kind it is functional, organism-based. The note with it: 72 h. Put shortly: as §1
In a further data set the test system is Sindbis virus. Put plainly: Antiviral activity against Simbidis virus infected in african green monkey Vero cells assessed as inhibition of virus-induced cytopathic effect after 3 days by MTS assay. In kind it is functional, organism-based. Put shortly: as §1
Another data set deals with Staphylococcus aureus. Put plainly: Antibacterial activity against Staphylococcus aureus after 24 hrs by serial dilution method. In kind it is functional.
For data set [6], the system named is Coxsackievirus B4. Put plainly: Antiviral activity against Coxsackie virus B4 infected in human HeLa cells assessed as inhibition of virus-induced cytopathic effect after 3 days by MTS assay. It counts as functional, organism-based. To be noted: Enterovirus B, 72 h. Put shortly:
as §1

For data set [7], the system named is Influenza A virus. Put plainly: Antiviral activity against influenza A virus H1N1 infected in MDCK cells assessed as inhibition of virus-induced cytopathic effect after 3 days by MTS assay. It counts as functional, organism-based. The procedure, abridged:
as §1

The test system of data set [8] is Vesicular stomatitis virus. The experiment in a line: Antiviral activity against VSV infected in human HEL cells assessed as inhibition of virus-induced cytopathic effect after 3 days by MTS assay. In kind it is functional, organism-based. The procedure, abridged:
as §1

The next data set concerns Felid alphaherpesvirus 1. Put plainly: Antiviral activity against Feline herpesvirus 1 infected in […] cells assessed as inhibition of virus-induced cytopathic effect after 3 days by MTS assay. It counts as functional, organism-based. Put shortly:
as §1

The test system of data set [9] is Influenza A virus. The experiment in a line: Antiviral activity against influenza A virus H3N2 infected in MDCK cells assessed as inhibition of virus-induced cytopathic effect after 3 days by MTS assay. It counts as functional, organism-based. The procedure, abridged:
as §1

Another data set relates to Candida albicans. Put plainly: Antifungal activity against Candida albicans after 48 hrs by serial dilution method. In kind it is functional. Put shortly:
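Serial compound dilutions in Sabouraud dextrose broth (tube dilution), incubated 37 °C for 48 h. MIC was read as the lowest concentration with no growth.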

For another data set, the system named is Human alphaherpesvirus 2. The experiment in a line: Antiviral activity against Herpes simplex virus 2 G infected in human HEL cells assessed as inhibition of virus-induced cytopathic effect after 3 days by MTS assay. It counts as functional, organism-based. The note with it: strain G. The procedure, abridged:
as §1

The test system of data set [10] is Mammalian orthoreovirus 1. The experiment in a line: Antiviral activity against Reovirus 1 infected in african green monkey Vero cells assessed as inhibition of virus-induced cytopathic effect after 3 days by MTS assay. It counts as functional, organism-based. Put shortly: as §1
Data set [11] can be described thus: (§2) Cytotoxicity against human HeLa cells after 3 days by MTS assay. It counts as cell-based. The note with it: HeLa cells. The procedure, abridged: (§3)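 Uninfected HeLa cells were run in parallel with the antiviral assay and exposed to serial compound dilutions. CC50 is the 50% cytotoxic concentration from colorimetric formazan-based MTS cell viability.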
Another data set relates to HeLa. Described as §2. It counts as cell-based. The note with it: hela, 72 h. Put shortly:
as §3

pEC50: −log10 of the molar value. Values after ≈ are worked out from the molar mass of the structure shown. Active and inactive are the calls of the source. The rule behind the calls is not given here.

As usually defined, the EC50 is the concentration that produces a half-maximal response. The CC50 is the concentration giving 50% cytotoxicity. As usually defined, the pEC50 is the negative decadic logarithm of the EC50, by convention in mol/L.

Turning to `COc1cc(OC)cc(C(=O)N/N=C/c2ccccc2)c1`, the MBC against Bacillus subtilis was 0.044 uM/ml; in the data set on Escherichia coli, 0.177 uM/ml; against Staphylococcus aureus it was 0.088 uM/ml. Also, the inhibition result in the data set with Vaccinia virus, in the data set on Human alphaherpesvirus 1 [1], in the data set with Human alphaherpesvirus 1 [2], in the data set with Feline coronavirus, with Influenza B virus and in the data set on Coxsackievirus B4 [3] was “inactive” in each case. For the same compound, the inhibition result (in the data set with Punta Toro virus; with Human respirovirus 3; with Sindbis virus; with Influenza A virus [7]; in data set [8]; in the data set on Felid alphaherpesvirus 1) was “inactive” throughout. The inhibition entry (with Influenza A virus [9]; with Human alphaherpesvirus 2; in data set [10]) was “inactive” throughout. In addition, the “-logMIC” value in the data set on Aspergillus niger turned out to be 1.66. For the same compound, the figures for the MFC with Aspergillus niger and in the data set on Candida albicans were 0.022 uM/ml and 0.011 uM/ml, respectively. In addition, the EC50 in [4] is > 20 µg/mL; in [5], 6.5 µg/mL; in the data set on Coxsackievirus B4 [6], > 20 µg/mL. This compound displayed an MCC at 72 h in [11] of 100 µg/mL. Moreover, the CC50 in the data set with HeLa is 61.2 µg/mL (≈ 215 µM).

Regarding `NC(=O)c1ncn([C@@H]2O[C@H](CO)[C@@H](O)[C@H]2O)n1` [RIBAVIRIN], the pEC50 is 5.18 in data set [4], 4.76 in data set [5] and 4.14 in the data set with Coxsackievirus B4 [6]. In addition, the CC50 at 72 h in [11] is > 250 µg/mL. Also, the MCC at 72 h in data set [11] is > 250 µM.

On to `Nc1ncnc2c1ncn2C[C@H](O)CO` [(S)-DHPA], for which the pEC50 (in [4]; in [5]; in the data set with Coxsackievirus B4 [6]) was < 3.60 in each case. Moreover, in data set [11], the CC50 at 72 h is > 250 µg/mL. For the same compound, the MCC at 72 h in data set [11] was > 250 µM.

For `COc1cc(OC)cc(C(=O)N/N=C/c2ccccc2Cl)c1`, the MBC against Bacillus subtilis was 0.039 uM/ml; in the data set with Escherichia coli, >0.157 uM/ml; with Staphylococcus aureus it was >0.157 uM/ml. Further, the inhibition entry in the data set on Vaccinia virus, in the data set on Human alphaherpesvirus 1 [1], in the data set with Human alphaherpesvirus 1 [2], in the data set with Feline coronavirus, in the data set with Influenza B virus and in the data set with Coxsackievirus B4 [3] was “inactive” each time. The inhibition result (in the data set on Punta Toro virus; with Human respirovirus 3; in the data set on Sindbis virus; in the data set on Influenza A virus [7]; in data set [8]; in the data set with Felid alphaherpesvirus 1) was “inactive” in each case. Also, the inhibition entry (in the data set with Influenza A virus [9]; with Human alphaherpesvirus 2; in [10]) was “inactive” throughout. Further, the “-logMIC” value worked out at 1.56 with Aspergillus niger and 2.01 in the data set on Candida albicans. Further, the results for the MFC against Aspergillus niger and in the data set with Candida albicans were >0.157 uM/ml and 0.019 uM/ml, respectively. Further, the EC50 was > 20 µg/mL in data set [4], 13.2 µg/mL in [5] and > 20 µg/mL with Coxsackievirus B4 [6]. Also, the MCC at 72 h in data set [11] was 100 µg/mL. This compound yielded a CC50 in the data set with HeLa of 64 µg/mL (≈ 201 µM).
